Most compounds without a hit are left out; they make up all but 4% or so of the library.
FN deposit inh – inhibitors of fibronectin matrix deposition, primary screen, AH1F cells, Alexa488-fibronectin fluorescence, plate reader; AH1F fibroblasts, overnight; inhibition, % at 12.6 µM; 350,000 compounds, 0.086% hits; AID 743247, 2014;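 active means mean inhibition across replicates of 30% or more, regardless of how many single replicates reach that level; inconclusive means mean under 30% yet at least half of replicates reach 30%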;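 further: positive control wells lacked labelled fibronectin entirely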
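Measured by – fluorescence 485/525 nm · System – AH1F fibroblast monolayer, labelled fibronectin deposition · Amount – 10000 cells per well · Buffer or medium – serum-reduced DMEM (2% serum) · Doses – single dose, pinned · Also added – fluorescent fibronectin at 24 nM final · Schedule – 1 h cell attachment, overnight exposure to compound and label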
E-selectin induc – E-selectin induction in HUVECs, primary screen, imaging, HUVEC, immunofluorescence imaging, single point. P16581. normalized: neutral wells 0, TNF-alpha wells 100. activation, % at 7.58 µM. 260,000 compounds, 0.37% hits;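 active means mean E-selectin-positive cell signal at least 10% of the positive control, reached in at least 60% of replicates, without over 20% cell loss; inconclusive means no rule given, readout overlaps actives, possibly toxicity-flagged; inactive means the rest, including those meeting only one limit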
Target sequence (P16581 whole entry, looked up): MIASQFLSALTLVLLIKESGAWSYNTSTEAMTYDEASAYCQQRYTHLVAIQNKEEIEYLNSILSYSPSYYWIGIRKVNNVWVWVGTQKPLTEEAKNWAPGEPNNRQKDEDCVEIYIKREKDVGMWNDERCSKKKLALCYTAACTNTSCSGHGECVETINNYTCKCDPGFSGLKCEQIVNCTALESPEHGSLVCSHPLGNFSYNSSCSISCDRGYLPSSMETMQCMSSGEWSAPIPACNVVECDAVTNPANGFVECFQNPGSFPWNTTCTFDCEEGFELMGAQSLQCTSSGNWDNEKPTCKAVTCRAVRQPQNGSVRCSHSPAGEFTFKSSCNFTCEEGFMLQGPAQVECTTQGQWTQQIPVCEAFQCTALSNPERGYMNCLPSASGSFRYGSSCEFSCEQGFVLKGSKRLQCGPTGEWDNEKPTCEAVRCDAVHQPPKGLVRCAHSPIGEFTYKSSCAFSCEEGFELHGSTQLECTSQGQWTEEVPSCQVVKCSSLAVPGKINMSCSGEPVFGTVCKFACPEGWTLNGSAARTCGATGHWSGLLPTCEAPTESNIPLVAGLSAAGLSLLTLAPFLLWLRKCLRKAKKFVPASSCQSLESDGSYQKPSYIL
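System: HUVEC, human umbilical vein endothelial cells; quantity: 3,000 cells/well; buffer or medium: EGM-2 medium, gelatin-coated wells; dosing: single-point compound dose; detection: immunofluorescence imaging; evaluation: % PE-positive cells; benchmarks: TNF-alpha, DMSO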
FGF22 binding – binders of human FGF22 protein, primary screen, FGF22 synaptogenesis inhibitor project, biophysical, thermal shift, single point | recombinant FGF22 thermal shift, SYPRO orange fluorescence; percent of sucrose octasulfate shift, DMSO zero | activity (Tm shift, normalised), % at 9.99 µM | AID 651658, 2012 | 340,000 compounds, 1.5% hits;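 active means mean Tm shift, scaled 0 neutral to 100 positive control, at about 1.3% or above, every replicate too, limit read from the data; inconclusive means no clear call, values can overlap the other calls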
C2C12 statin – suppressors of statin myotoxicity in C2C12 myotubes, primary screen, cell-based, single point, plate reader. rescue of ATP level, % at 7.49 µM. AID 602340, 2012. C2C12 myotubes + simvastatin, ATP luminescence, 48 h; scaled: DMSO 0, geranylgeraniol control 100. 330,000 compounds, 0.78% hits;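 active means mean ATP rescue above about 67%, or every replicate alone reaching that limit, limit read from the data, passing the limit was not always enough; inconclusive means no clear call, values can overlap the other calls; inactive means mean under the limit and some replicate under it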;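 further: myotubes were challenged with 10 µM simvastatin during compound exposure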
SIRT5 inh – SIRT5 desuccinylase inhibitors, primary screen, biochemical, fluorescence imaging, single point, set 5. NAD-dependent protein deacylase sirtuin-5, mitochondrial (Homo sapiens), Q9NXA8. Purified SirT5, succinyl-peptide AMC, trypsin-coupled fluorescence. inhibition, % at 15 µM. 330,000 compounds, 1.1% hits. AID 652115, 2013; in the data active means inhibition above about 15%; inconclusive means no clear call, values can overlap the other calls
rRNA inh HTS – reduced GFP signal of wild-type E. coli, primary screen, bacterial rRNA inhibitor project, GFP/RFP fluorescence, OD600, single point. 350,000 compounds, 1.6% hits. AID 720706, 2013. GFP signal change (wild-type ribosome), % (test concentration not listed). E. coli WT GFP vs humanized-ribosome RFP mutants, 24 h; hits give low values; DMSO median 0, no signal -100;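 active means significant combined selectivity score with lowered wild-type GFP, culture density cut under 30%, mutant RFP and density less affected; inactive means any of these conditions unmet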
* hit, by the source's call; ? = inconclusive; / = no result shown; ! = repeats disagree.

SMILES	FN deposit inh	E-selectin induc	FGF22 binding	C2C12 statin	SIRT5 inh	rRNA inh HTS
C[C@@H]1CCCCO[C@@H](CN(C)C(=O)C2CCCCC2)[C@H](C)CN([C@H](C)CO)C(=O)c2cc(NC(=O)C3CCCCC3)ccc2O1	/	0	0	/	5	1
C[C@@H]1CCCCO[C@H](CN(C)C(=O)Nc2ccc(F)cc2)[C@H](C)CN([C@@H](C)CO)C(=O)c2cc(NS(=O)(=O)c3ccc(Cl)cc3)ccc2O1	-7	1	/	/	-5	0
C[C@@H]1CN([C@@H](C)CO)C(=O)c2cc(NC(=O)Nc3ccc(C(F)(F)F)cc3)ccc2O[C@@H]1CN(C)C(=O)Nc1ccc2c(c1)OCO2	/	0	0	-26	15*	1
CCOC(=O)CNC(=O)CSc1nnc(NC(=O)c2ccccc2Cl)s1	-2	/	43*	-5	-1	0
CC(=O)c1cn(CC(=O)Nc2cccc(C)c2C)c2ccccc12	1	0	42	-6	22*	-2
CC(C)c1ccccc1NC(=S)NC(C)c1ccccc1 (configuration not stated)	-8	/	44*	/	-2	-18
CCCC(=O)NC(=S)Nc1cccc(-c2nc3ncccc3o2)c1	-3	0	43*	/	-2	9
Cc1ccc(C(=O)N2CCN(C(=O)c3ccc(C)cc3)C2)cc1	-3	/	43*	-5	-5	2
COc1ccccc1/C=C1\SC(=S)N(C(C(=O)O)c2ccccc2)C1=O (configuration not stated)	1	/	0	/	2	-37*
Cc1ccc(C2CC(=O)C=C(Nc3ccc(Cl)cc3)C2)cc1 (configuration not stated)	3	/	/	/	/	/
O=C(Nc1cccc(Cl)c1)N1C[C@H]2[C@@H](c3ccccc31)[C@H](CO)N2C(=O)c1ccncc1	/	0	0	5	-1	-17
CCCNC(=O)C[C@H]1CC[C@@H]2[C@H](COC[C@@H](O)CN2C(=O)CC)O1	-3	0	0	1	1	0
O=C(CCCl)Nc1nnc(SCC(=O)NC2CCCC2)s1	-2	/	0	4	60*	9
COc1cccc(-c2cnc3c(c2)C(=O)N([C@H](C)CO)C[C@H](C)[C@H](CN(C)C(C)=O)O3)c1	1	0	0	6	-1	-5
O=C(CSc1ccc(Cl)cc1)NC(=O)c1ccccc1	2	/	0	3	-3	2
CO[C@H]1CN(C)C(=O)c2cc(NC(=O)Nc3ccccc3F)ccc2OC[C@@H](C)N(CC2CC2)C[C@H]1C	2	0	0	-4	1	0
C=CCOC(=O)C(=O)/C=C/c1ccc(OC)cc1	/	/	0	/	0	/
CCN1[C@@H]2c3ccc(C4=CCCC4)c(=O)n3C[C@@H]2[C@@H](CO)[C@@H]1C(=O)NCCCN(C)C	/	0	/	/	-7	-1
Cc1ccc(NC(=O)COC(=O)/C=C/c2ccc(Br)o2)cc1S(=O)(=O)N(C)C	19	/	43*	/	-4	-9
COc1ccc(NC(=O)Nc2cccc3c2O[C@@H](CN(C)C(=O)NC2CCCCC2)[C@H](C)CN([C@@H](C)CO)C3=O)cc1	-3	2	0	-17	-1	-4
CCN(CC)c1ccc2nc3ccc(N)cc3[n+](-c3ccccc3)c2c1	8	92*	-1	-152	-2	0
CC(NC(=O)COC(=O)C1CCN(c2ccc(C(F)(F)F)cn2)CC1)c1ccc(F)cc1 (configuration not stated)	0	/	0	5	4	-5
Cc1cnc(C(=O)OCC(=O)Nc2cccc(S(=O)(=O)N3CCCCC3)c2)cn1	2	1	0	/	28*	1
COc1ccc(C(=O)Nc2ccc3c(c2)OC[C@@H](C)N(Cc2cocn2)C[C@@H](C)[C@@H](OC)CN(C)C3=O)cc1	7	0	/	11	-2	2
CC1=[N+](C)c2c(ccc3cccnc23)C1(C)C	-45	196*	0	/	-1	-37
SMILES	FN deposit inh	E-selectin induc	FGF22 binding	C2C12 statin	SIRT5 inh	rRNA inh HTS
CCN1CCN(c2oc(-c3ccco3)nc2C#N)CC1	-2	0	0	1	0	8
CCS(=O)(=O)c1ccc2oc(SCC(=O)NCCc3ccc(OC)cc3)nc2c1	/	/	0	/	-4	-21
COc1ccc(S(=O)(=O)Nc2ccc3c(c2)C(=O)N([C@@H](C)CO)C[C@@H](C)[C@@H](CN(C)Cc2ccc(C(F)(F)F)cc2)OCCCC[C@@H](C)O3)cc1	6	0	0	/	22*	-1
CCCn1nc(C(=O)OCC(=O)Nc2cccc(OC)c2)c2ccccc2c1=O	-1	1	43*	/	0	3
O=C(O)c1ccccc1C(=O)N1CCN(c2cccc(Cl)c2)CC1	-5	/	/	84*	/	/
CC1=NN(c2ccccc2)C(=O)C1N=Nc1ccc(N)cc1 (configuration not stated)	/	/	/	-11	/	/
COc1ccc(N(Cc2cc(=O)[nH]c3ccccc23)C(=O)c2ccco2)cc1	1	/	/	135*	-3	-2
COCCn1nnnc1C(c1ccc(C)cc1)N1CCN(Cc2ccc3c(c2)OCO3)CC1 (configuration not stated)	/	/	/	93*	/	/
Cn1[nH]c(C(F)(F)F)c(C=NCc2ccc(Cl)cc2)c1=O	1	/	0	-3	2	10
CC(=O)Nc1cccn(Cc2c(Cl)cccc2Cl)c1=O	-8	/	43*	/	0	6
